Residues, ends and D or L forms follow the SMILES beside them.
Assays:
[1] = molecular target: Angiotensin II receptor (Homo sapiens) (UniProt P30556+P50052); test: In vitro angiotensin II-like activity, expressed as percent relative to angiotensin II, measured in the rabbit aorta strip assay; format: functional, tissue-based; details: Oryctolagus cuniculus
Rattus norvegicus [2] = test: Dose required for the two fold increase in the dose of AII to produce the same elevation in blood pressure as in the control period.(in vivo); format: functional
Summary of the method: (§1)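 Rat blood pressure assay in vivo, using 250-g rats. ID50 is the antagonist dose, in ng/rat per min, that requires a twofold increase in the AII dose to give the same blood pressure rise as in the control period.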

Rattus norvegicus [3] = test: AII-like activity, expressed as percent relative to AII (angiotensin II) was measured in the in vivo rat blood pressure assay; format: functional
Summary of the method: (§2)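 Rat blood pressure assay in vivo. Residual agonist activity is expressed as percent activity relative to AII.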

Rattus norvegicus [4] = species on record: Rattus norvegicus; test: Dose required for the two fold increase in the dose of AII to produce the same elevation in blood pressure as in the control period.; format: functional; summary of the method: as §1
Rattus norvegicus [5] = test: In vivo AII-like activity, expressed as percent activity relative to AII (angiotensin II), measured in rat blood pressure assay; format: functional; summary of the method: as §2
Oryctolagus cuniculus [6] = species on record: Oryctolagus cuniculus; test: AII-like activity, expressed as percent relative to AII (angiotensin II) was measured in the in vitro rabbit aorta strip assay; g = partial agonist at 10 ng/mL; format: functional; details: filed as partial agonist
Rattus norvegicus [7] = test: In vivo AII-like activity, expressed as percent activity relative to AII (angiotensin II), measured in rat blood pressure assay; g = partial agonist at 10 ng/mL; format: functional, organism-based; details: filed as partial agonist; summary of the method: as §2
Oryctolagus cuniculus [8] = species on record: Oryctolagus cuniculus; test: AII-like activity, expressed as percent activity relative to AII (angiotensin II), measured in rabbit aorta strip assay
Oryctolagus cuniculus [9] = species on record: Oryctolagus cuniculus; test: In vitro AII-like activity, expressed as percent activity relative to AII (angiotensin II), measured in rabbit aorta; format: functional
Oryctolagus cuniculus [10] = species on record: Oryctolagus cuniculus; test: pA2 value was determined in the range of competitive inhibition in the in vitro rabbit aorta strip assay; g = partial agonist at 10 ng/mL; format: functional; details: filed as partial agonist

Row | Structure (SMILES) | Biological activity [1] | ID50 (Rattus norvegicus [4]) | also measured
1 | CC[C@H](C)[C@H](NC(=O)[C@@H]1CCCN1C(=O)[C@H](Cc1c[nH]cn1)NC(=O)[C@@H](NC(=O)[C@H](Cc1ccc(O)cc1)NC(=O)[C@@H](NC(=O)[C@@H](CCCN=C(N)N)NC(=O)CNC)C(C)C)[C@@H](C)CC)C(=O)O | -0% |  | ID50 (Rattus norvegicus [2]): 150 ng min-1 rat-1
2 | CC[C@H](C)[C@H](NC(=O)[C@@H]1CCCN1C(=O)[C@@H](Cc1c[nH]cn1)NC(=O)[C@@H](NC(=O)[C@H](Cc1ccc(O)cc1)NC(=O)[C@@H](NC(=O)[C@H](CCCN=C(N)N)NC(=O)CNC)C(C)C)[C@@H](C)CC)C(=O)O | -0% |  | Biological activity (Rattus norvegicus [3]): 0%; ID50 (Rattus norvegicus [2]): >1000 ng min-1 rat-1
3 | CC[C@H](C)[C@H](NC(=O)[C@H](Cc1ccc(O)cc1)NC(=O)[C@@H](NC(=O)[C@H](CCCNC(=N)N)NC(=O)CNC)C(C)C)C(=O)N[C@@H](Cc1c[nH]cn1)C(=O)N1CCC[C@H]1C(=O)N[C@H](Cc1ccccc1)C(N)=O |  | 12.5 ng min-1 rat-1 | 
4 | CC[C@H](C)[C@H](NC(=O)[C@H](Cc1ccc(O)cc1)NC(=O)[C@@H](NC(=O)[C@@H](CCCNC(=N)N)NC(=O)CNC)C(C)C)C(=O)N[C@@H](Cc1c[nH]cn1)C(=O)N1CCC[C@@H]1C(=O)NC(Cc1c[nH]c2ccccc12)C(=O)O (stereo in doubt) |  | 10 ng min-1 rat-1 | 
5 | CC[C@H](C)[C@H](NC(=O)[C@H](Cc1ccc(O)cc1)NC(=O)[C@@H](NC(=O)[C@H](CCCN=C(N)N)NC(=O)[C@@H](N)CC(=O)O)C(C)C)C(=O)N[C@@H](Cc1c[nH]cn1)C(=O)N1CCC[C@H]1C(=O)N[C@@H](Cc1ccc(O)cc1)C(=O)O (H-DRVYIHPY-OH) | 100% |  | Biological activity (Rattus norvegicus [5]): 83%
6 | CC[C@H](C)[C@H](NC(=O)[C@H](Cc1ccc(O)cc1)NC(=O)[C@@H](NC(=O)[C@H](CCCNC(=N)N)NC(=O)C[C@@H](N)C(=O)O)C(C)C)C(=O)N[C@@H](Cc1c[nH]cn1)C(=O)N1CCC[C@H]1C(=O)N[C@@H](CC(C)C)C(=O)O |  | 15 ng min-1 rat-1 | 
7 | CC[C@H](C)[C@H](NC(=O)[C@H](Cc1ccc(O)cc1)NC(=O)[C@@H](NC(=O)[C@H](CCCNC(=N)N)NC(=O)CNC)C(C)C)C(=O)N[C@@H](Cc1c[nH]cn1)C(=O)N1CCC[C@H]1C(=O)N[C@@H](C(=O)O)C(C)C |  | 50 ng min-1 rat-1 | Biological activity (Rattus norvegicus [3]): 10
8 | CC[C@H](C)[C@H](NC(=O)[C@H](Cc1ccccc1)NC(=O)[C@@H](NC(=O)[C@H](CCCN=C(N)N)NC(=O)CNC)C(C)C)C(=O)N[C@@H](Cc1c[nH]cn1)C(=O)N1CCC[C@H]1C(=O)N[C@H](Cc1ccc(O)cc1)C(=O)O | -0% | 25 ng min-1 rat-1 | 
9 | CC[C@H](C)[C@H](NC(=O)[C@H](Cc1ccc(O)cc1)NC(=O)[C@@H](NC(=O)[C@H](CCCN=C(N)N)NC(=O)CNC)C(C)C)C(=O)N[C@@H](Cc1c[nH]cn1)C(=O)N1CCC[C@H]1C(=O)N[C@H](Cc1ccc(O)cc1)C(=O)O | -0% | 20 ng min-1 rat-1 | 
10 | CC[C@H](C)[C@H](NC(=O)[C@H](Cc1ccc(O)cc1)NC(=O)[C@@H](NC(=O)[C@H](CCCNC(=N)N)NC(=O)CNC)C(C)C)C(=O)N[C@@H](Cc1c[nH]cn1)C(=O)N1CCC[C@H]1C(=O)N[C@H](Cc1ccc2ccccc2c1)C(=O)O |  | 25 ng min-1 rat-1 | 
11 | CC[C@H](C)[C@H](NC(=O)[C@H](Cc1ccc(O)cc1)NC(=O)[C@@H](NC(=O)[C@H](CCCNC(=N)N)NC(=O)CNC)C(C)C)C(=O)N[C@@H](Cc1c[nH]cn1)C(=O)N1CCC[C@H]1C(=O)N[C@](C)(Cc1ccccc1)C(=O)O |  | 10 ng min-1 rat-1 | 
12 | CC[C@H](C)[C@H](NC(=O)[C@@H]1CCCN1C(=O)[C@H](Cc1c[nH]cn1)NC(=O)[C@@H](NC(=O)[C@H](Cc1ccc(O)cc1)NC(=O)[C@@H](NC(=O)[C@H](CCCN=C(N)N)NC(=O)CNC)C(C)C)[C@@H](C)CC)C(=O)O | -0% |  | ID50 (Rattus norvegicus [2]): 10 ng min-1 rat-1
13 | CC[C@H](C)[C@H](NC(=O)[C@H](Cc1ccc(O)cc1)NC(=O)[C@@H](NC(=O)[C@H](CCCN=C(N)N)NC(=O)CNC)C(C)C)C(=O)N[C@@H](Cc1c[nH]cn1)C(=O)N1CCC[C@H]1C(=O)N[C@H](C(=O)O)c1ccccc1 |  |  | Biological activity (Oryctolagus cuniculus [6]): Partial agonist; Biological activity (Rattus norvegicus [7]): Partial agonist
14 | CC[C@H](C)[C@H](NC(=O)[C@H]1CCCN1C(=O)[C@H](Cc1c[nH]cn1)NC(=O)[C@@H](NC(=O)[C@H](Cc1ccc(O)cc1)NC(=O)[C@@H](NC(=O)[C@H](CCCNC(=N)N)NC(=O)[C@@H](N)CC(=O)O)C(C)C)[C@@H](C)CC)C(=O)O |  |  | Biological activity (Oryctolagus cuniculus [8]): 0.1%
15 | CC[C@H](C)[C@H](NC(=O)[C@H](Cc1ccc(O)cc1)NC(=O)[C@@H](NC(=O)[C@H](CCCN=C(N)N)NC(=O)CNC)C(C)C)C(=O)N[C@@H](Cc1c[nH]cn1)C(=O)N1CCC[C@H]1C(=O)N[C@@H](C)C(=O)O | -0% | 15 ng min-1 rat-1 | 
16 | CC[C@H](C)[C@H](NC(=O)[C@H](Cc1ccc(O)cc1)NC(=O)[C@@H](NC(=O)[C@H](CCCN=C(N)N)NC(=O)CNC)C(C)C)C(=O)N[C@@H](Cc1c[nH]cn1)C(=O)N1CCC[C@H]1C(=O)N[C@@H](C(=O)O)c1ccccc1 | -0% | 3.5 ng min-1 rat-1 | 
17 | CC[C@H](C)[C@H](NC(=O)[C@H](Cc1ccc(O)cc1)NC(=O)[C@@H](NC(=O)[C@H](CCCNC(=N)N)NC(=O)CNC)C(C)C)C(=O)N[C@@H](Cc1c[nH]cn1)C(=O)N1CCC[C@H]1C(=O)N[C@H](Cc1ccc(Cl)cc1)C(=O)O |  | 25 ng min-1 rat-1 | 
18 | CC[C@H](C)[C@H](NC(=O)[C@H](Cc1ccccc1)NC(=O)[C@@H](NC(=O)[C@H](CCCN=C(N)N)NC(=O)CNC)C(C)C)C(=O)N[C@@H](Cc1c[nH]cn1)C(=O)N1CCC[C@H]1C(=O)N[C@@H](Cc1ccc(O)cc1)C(=O)O | -0% | 50 ng min-1 rat-1 | 
19 | CC[C@H](C)[C@H](NC(=O)[C@H](Cc1ccc(O)cc1)NC(=O)[C@@H](NC(=O)[C@H](CCCN=C(N)N)NC(=O)[C@@H](N)CC(=O)O)C(C)C)C(=O)N[C@@H](Cc1c[nH]cn1)C(=O)N1CCC[C@H]1C(=O)N[C@@H](Cc1ccc(N)cc1)C(=O)O |  |  | Biological activity (Rattus norvegicus [5]): 53%
20 | CC[C@H](C)[C@H](NC(=O)[C@H](Cc1ccc(O)cc1)NC(=O)[C@@H](NC(=O)[C@H](CCCN=C(N)N)NC(=O)CNC)C(C)C)C(=O)N[C@@H](Cc1c[nH]cn1)C(=O)N1CCC[C@H]1C(=O)N[C@H](Cc1ccccc1)C(=O)O |  | 12.5 ng min-1 rat-1 | Biological activity (Oryctolagus cuniculus [9]): 0%
21 | CC(C)[C@H](NC(=O)[C@H](CCCNC(=N)N)NC(=O)[C@@H](N)CC(N)=O)C(=O)N[C@@H](Cc1ccc(O)cc1)C(=O)N1CCC[C@@H]1C(=O)N[C@@H](Cc1c[nH]cn1)C(=O)N1CCC[C@H]1C(=O)N[C@@H](Cc1ccccc1)C(=O)O |  |  | Biological activity (Rattus norvegicus [5]): 0.05%
22 | CC[C@H](C)[C@H](NC(=O)C(C)NC(=O)[C@H](Cc1c[nH]cn1)NC(=O)[C@H](NC(=O)[C@@H](Cc1ccc(O)cc1)NC(=O)[C@@H](NC(=O)[C@H](CCCNC(=N)N)NC(=O)[C@@H](N)CC(=O)O)C(C)C)C(C)C)C(=O)O (stereo in doubt) |  | 0 ng min-1 rat-1 | 
23 | CC[C@H](C)[C@H](NC(=O)[C@@H]1CCCN1C(=O)[C@H](Cc1c[nH]cn1)NC(=O)[C@H](NC(=O)[C@H](Cc1ccc(O)cc1)NC(=O)[C@H](NC(=O)[C@H](CCCN=C(N)N)NC(=O)CNC)C(C)C)C(C)C)C(=O)O | -0% |  | Biological activity (Rattus norvegicus [5]): 0%; ID50 (Rattus norvegicus [2]): >1000 ng min-1 rat-1
24 | CC[C@H](C)[C@H](NC(=O)[C@H](Cc1ccc(O)cc1)NC(=O)[C@@H](NC(=O)[C@H](CCCN=C(N)N)NC(=O)CNC)C(C)C)C(=O)N[C@H](Cc1c[nH]cn1)C(=O)N1CCC[C@H]1C(=O)N[C@H](Cc1ccccc1)C(=O)O | -0% | 0 ng min-1 rat-1 | Biological activity (Rattus norvegicus [5]): 0%
25 | CC[C@H](C)[C@H](NC(=O)[C@H](Cc1ccc(O)cc1)NC(=O)[C@@H](NC(=O)[C@H](CCCN=C(N)N)NC(=O)CNC)C(C)C)C(=O)N[C@@H](Cc1c[nH]cn1)C(=O)N1CCC[C@H]1C(=O)N[C@@H](CCc1ccccc1)C(=O)O |  |  | pA2 (Oryctolagus cuniculus [10]): Partial agonist; Biological activity (Oryctolagus cuniculus [6]): Partial agonist
26 | CC(C)[C@H](NC(=O)[C@H](CCCN=C(N)N)NC(=O)[C@@H](N)CC(N)=O)C(=O)N[C@@H](Cc1ccc(O)cc1)C(=O)N1CCC[C@H]1C(=O)N[C@@H](Cc1c[nH]cn1)C(=O)N1CCC[C@H]1C(=O)N[C@@H](Cc1ccccc1)C(=O)O |  |  | Biological activity (Rattus norvegicus [5]): 10%

Reference: ChEMBL document CHEMBL1124265, “Effects of D-amino acid substitution on antagonist activities of angiotensin II analogues” (J Med Chem, 1988)
